Each block holds one compound with its values, some of them ahead of it.
Key:
cancer cell lines = test: Anti-proliferation, comparison of BMX-IN-1 with QL-X-138; type: cell-based; conditions: Supplemental Table 3
MNK1 = MNK1 (Homo sapiens, UniProt Q9BUB5); conditions: cited from earlier work
mTOR = conditions: read-out: IC50, mTOR; biochemical; cited from earlier work
BTK = BTK (Homo sapiens, UniProt Q06187); conditions: cited from earlier work
Ramos cells = test: Signaling pathway effect examination; type: cell-based
Outline: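 Ramos cells in RPMI with 10% FBS were treated with serially diluted test compound for 4 h. Cells were then harvested and lysed, and phosphorylation in the lysates was assessed by western blotting.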

DU-145 = test: Anti-proliferation assay; type: cell-based
OCI-AML3 = test: Anti-proliferation assay; type: cell-based, human
TMD8 = test: Anti-proliferation assay; type: cell-based
HEL = test: Anti-proliferation assay; type: cell-based
K562 = test: Anti-proliferation assay; type: cell-based
NOMO-1 = test: Anti-proliferation assay; type: cell-based, human
U2932 = test: Anti-proliferation assay; type: cell-based
HCT-116 = test: Anti-proliferation assay; type: cell-based
HeLa = test: Anti-proliferation assay; type: cell-based
RV-1 = test: Anti-proliferation assay; type: cell-based
Outline: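 RV-1 cells grown in DMEM with 10% FBS and 1% penicillin-streptomycin, seeded at 2500–3000/well for 12 h, then exposed to test compound at various concentrations for 72 h. Viability read by CellTiter-Glo luminescence and normalized to DMSO controls. Values are the mean of three independent measurements, with standard error <20%, and GI50 was derived by curve fitting.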

SKM-1 = test: Anti-proliferation assay; type: cell-based, human; conditions: SKM-1, AML; 72 hours
MEC-1 = test: Anti-proliferation assay; type: cell-based; conditions: MEC-1, CLL; 72 hours
Hs 505.T = test: Anti-proliferation assay; type: cell-based; conditions: CLL, 72 hours
MEC-2 = test: Anti-proliferation assay; type: cell-based; conditions: MEC-2, CLL; 72 hours
REC-1 = test: Anti-proliferation assay; type: cell-based; conditions: REC-1, MCL; 72 hours
NALM6 = test: Anti-proliferation assay; type: cell-based, human; conditions: NALM6, ALL; 72 hours
NB4 = test: Anti-proliferation assay; type: cell-based, human; conditions: NB4, AML; 72 hours
Ramos = test: Anti-proliferation assay; type: cell-based; conditions: B-lymphoma, 72 hours
U937 = test: Anti-proliferation assay; type: cell-based; conditions: U937, AML; 72 hours

MNK1, sequence (Q9BUB5 1-424 isoform Q9BUB5-2): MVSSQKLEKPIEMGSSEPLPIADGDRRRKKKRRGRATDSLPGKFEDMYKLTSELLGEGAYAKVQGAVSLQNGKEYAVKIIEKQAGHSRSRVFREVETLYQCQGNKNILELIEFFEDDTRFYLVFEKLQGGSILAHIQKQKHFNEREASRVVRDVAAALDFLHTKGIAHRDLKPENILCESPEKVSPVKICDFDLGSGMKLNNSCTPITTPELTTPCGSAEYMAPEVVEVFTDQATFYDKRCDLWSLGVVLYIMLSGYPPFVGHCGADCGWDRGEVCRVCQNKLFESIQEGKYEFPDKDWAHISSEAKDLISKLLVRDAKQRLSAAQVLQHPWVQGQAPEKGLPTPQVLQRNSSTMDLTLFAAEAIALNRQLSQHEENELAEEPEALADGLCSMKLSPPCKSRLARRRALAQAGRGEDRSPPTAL
BTK, sequence (Q06187 whole entry): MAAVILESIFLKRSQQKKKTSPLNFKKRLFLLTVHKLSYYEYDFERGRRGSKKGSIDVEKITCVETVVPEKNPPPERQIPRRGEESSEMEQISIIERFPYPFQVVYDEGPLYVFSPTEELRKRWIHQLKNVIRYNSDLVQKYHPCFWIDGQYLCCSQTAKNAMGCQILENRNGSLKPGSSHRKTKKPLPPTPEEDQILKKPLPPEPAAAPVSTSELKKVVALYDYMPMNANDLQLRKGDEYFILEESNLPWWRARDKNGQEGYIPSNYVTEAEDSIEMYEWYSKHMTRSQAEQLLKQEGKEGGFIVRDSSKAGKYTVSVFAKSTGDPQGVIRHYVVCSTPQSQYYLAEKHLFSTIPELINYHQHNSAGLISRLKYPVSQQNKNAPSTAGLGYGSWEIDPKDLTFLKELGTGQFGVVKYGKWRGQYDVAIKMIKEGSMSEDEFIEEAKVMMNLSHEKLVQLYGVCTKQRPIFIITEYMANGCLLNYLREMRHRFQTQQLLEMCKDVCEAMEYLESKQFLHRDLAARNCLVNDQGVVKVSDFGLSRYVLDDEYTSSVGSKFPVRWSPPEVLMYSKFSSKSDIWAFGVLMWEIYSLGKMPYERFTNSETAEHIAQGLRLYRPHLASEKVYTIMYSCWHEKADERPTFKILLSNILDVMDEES

Compound: C=CC(=O)Nc1cc(-n2c(=O)ccc3cnc4ccc(-c5ccc(NS(C)(=O)=O)cc5)cc4c32)ccc1C [BMX-IN-1]
- anti-proliferation activity in comparison to QL-X-138 (cancer cell lines): weaker anti-proliferation activity

Compound: Nc1ccc(-c2ccc3ncc4ccc(=O)n(-c5cccc(C(F)(F)F)c5)c4c3c2)cn1 [Torin2, 9-(6-aminopyridin-3-yl)-1-(3-(trifluoromethyl)phenyl)benzo[h][1,6]naphthyridin-2(1H)-one]
- activity against MNK1 (MNK1): no apparent activity
- IC50 (mTOR): 0.00025 µM
- activity against BTK (BTK): no apparent activity

- GI50 (DU-145; Homo sapiens, DU-145, 72 h): > 10 µM
- GI50 (OCI-AML3; Homo sapiens, OCI-AML-3, 72 h): > 10 µM
- GI50 (K562; Homo sapiens, K562, 72 h): > 10 µM
- GI50 (HCT-116; Homo sapiens, HCT-116, 72 h): > 10 µM
- GI50 (HeLa; Homo sapiens, 72 h): > 10 µM
Compound: C=CC(=O)N1CCC[C@@H](n2nc(-c3ccc(Oc4ccccc4)cc3)c3c(N)ncnc32)C1 [PCI-32765]
- effect on MNK phosphorylation (Ramos cells; 4 hours): did not affect
- effect on phosphorylation of PLCγ2 Y1217 (Ramos cells; 4 hours): strongly blocked
- GI50 (TMD8; Homo sapiens, TMD8, 72 h): 0.002 µM
- GI50 (HEL; Homo sapiens, 72 h): 4 µM
- GI50 (NOMO-1; Homo sapiens, NOMO-1, 72 h): > 10 µM
- GI50 (U2932; Homo sapiens, U2932, 72 h): > 10 µM
- GI50 (RV-1; RV-1, 72 h): > 10 µM

- GI50 (DU-145; DU-145, Prostate, 72 hours): > 10 µM
- GI50 (OCI-AML3; OCI-AML3, AML, 72 hours): > 10 µM
- GI50 (SKM-1): > 10 µM
- GI50 (K562; K562, CML, 72 hours): > 10 µM
- GI50 (HCT-116; HCT-116, Colon, 72 hours): > 10 µM
- GI50 (HeLa; Cervical, 72 hours): > 10 µM
- GI50 (Ramos): > 10 µM
- GI50 (U937): 3.9 µM
Compound: CC(=O)C1=C(O)C=C2Oc3c(C(N)=O)c(O)cc(O)c3[C@]2(C)C1=O [Cercosporamide]
- effect on MNK phosphorylation (Ramos cells; 4 hours): did not affect
- effect on phosphorylation of eIF4E S209 (Ramos cells; at a concentration of 1 μM): suppressed
- GI50 (MEC-1): > 10 µM
- GI50 (Hs 505.T): > 10 µM
- GI50 (MEC-2): > 10 µM
- GI50 (REC-1): > 10 µM
- GI50 (TMD8; TMD8, DLBCL, 72 hours): > 10 µM
- GI50 (HEL; AML, 72 hours): > 10 µM
- GI50 (NALM6): > 10 µM
- GI50 (NOMO-1; NOMO-1, AML, 72 hours): > 10 µM
- GI50 (U2932; U2932, DLBCL, 72 hours): > 10 µM
- GI50 (NB4): > 10 µM
- GI50 (RV-1; RV-1, Prostate, 72 hours): > 10 µM
